# Data: ChEMBL document CHEMBL1146338, “Synthesis and antioxidant activity evaluation of new 7-aryl or 7-heteroarylamino-2,3-dimethylbenzo[b]thiophenes obtained by Buchwald-Hartwig C-N cross-coupling” (Bioorg Med Chem, 2007)
# Key:
# [1] = system: Radical scavenging activity; assay: Antioxidant activity assessed as DPPH radical scavenging activity at 0.0156 g/L; format: functional
# Outline: (§1)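 Compound in methanol (0.3 mL, various concentrations) mixed with methanolic DPPH ([…] stock, 2.7 mL), shaken and held 60 min in the dark. Absorbance read at 517 nm. %RSA = [(ADPPH − AS)/ADPPH] × 100. Means of three independent samples. EC50 (50% scavenging) taken from the plot of %RSA against concentration; BHA and BHT as standards.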
# [2] = system: Radical scavenging activity; assay: Antioxidant activity assessed as DPPH radical scavenging activity at 0.0312 g/L; format: functional; outline: as §1
# [3] = system: Radical scavenging activity; assay: Antioxidant activity assessed as DPPH radical scavenging activity at 0.0625 g/L; format: functional; outline: as §1
# [4] = system: Radical scavenging activity; assay: Antioxidant activity assessed as DPPH radical scavenging activity at 0.125 g/L; format: functional; outline: as §1
# [5] = system: Radical scavenging activity; assay: Antioxidant activity assessed as DPPH radical scavenging activity at 0.250 g/L; format: functional; outline: as §1
# [6] = system: Erythrocyte; assay: Inhibition of AAPH-induced ram erythrocyte hemolysis at 0.250 g/L; format: functional; details: Ovis aries
# Outline: (§2)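 Erythrocytes from a male ram (churra galega transmontana) washed three times in 10 mM PBS pH 7.4. A 20% suspension combined with 200 mM AAPH in PBS and methanolic compound at different concentrations, shaken gently 3 h at 37 C. Diluted with PBS, centrifuged, supernatant A540 read. % inhibition set against the AAPH control without compound. Triplicate means; EC50 from the plot; L-ascorbic acid as standard.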
# [7] = system: Erythrocyte; assay: Inhibition of AAPH-induced ram erythrocyte hemolysis at 0.0156 g/L; format: functional; details: Ovis aries; outline: as §2
# [8] = system: Erythrocyte; assay: Inhibition of AAPH-induced ram erythrocyte hemolysis at 0.0312 g/L; format: functional; details: Ovis aries; outline: as §2
# [9] = system: Erythrocyte; assay: Inhibition of AAPH-induced ram erythrocyte hemolysis at 0.0625 g/L; format: functional; details: Ovis aries; outline: as §2
# [10] = system: Erythrocyte; assay: Inhibition of AAPH-induced ram erythrocyte hemolysis at 0.125 g/L; format: functional; details: Ovis aries; outline: as §2
# [11] = Antioxidant activity assessed as inhibition of lipid peroxidation at 0.0156 g/L after 2 hrs by beta carotene bleaching method; format: functional
# Outline: (§3)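 β-Carotene linoleate emulsion (β-carotene dissolved in chloroform) incubated with compound at 50 C in a water bath. A470 read at time zero, then every 20 min until the control lost colour; a blank without β-carotene was subtracted. Activity = (β-carotene after 2 h / initial β-carotene) × 100. Triplicate means; EC50 taken from the activity % versus concentration plot.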
# [12] = Antioxidant activity assessed as inhibition of lipid peroxidation at 0.0312 g/L after 2 hrs by beta carotene bleaching method; format: functional; outline: as §3
# [13] = Antioxidant activity assessed as inhibition of lipid peroxidation at 0.0625 g/L after 2 hrs by beta carotene bleaching method; format: functional; outline: as §3
# [14] = Antioxidant activity assessed as inhibition of lipid peroxidation at 0.125 g/L after 2 hrs by beta carotene bleaching method; format: functional; outline: as §3
# [15] = Antioxidant activity assessed as inhibition of lipid peroxidation at 0.250 g/L after 2 hrs by beta carotene bleaching method; format: functional; outline: as §3
# [16] = Antioxidant activity assessed as reduction of ferric cyanide complex by reducing power assay; format: functional
# Outline: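 Oyaizu method: methanolic compound at various concentrations mixed with sodium phosphate buffer (200 mmol/L, pH 6.6) and 1% potassium ferricyanide, held 20 min at 50 C. 10% TCA added, then centrifuged. Supernatant diluted with water, 0.1% FeCl3 added, A700 read. Triplicate means; EC50 = concentration giving absorbance 0.5, from the A700 versus concentration plot. Standards: BHA, BHT, ascorbic acid.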
# [17] = system: Radical scavenging activity; assay: Antioxidant activity assessed as DPPH radical scavenging activity; format: functional; outline: as §1
# [18] = system: Erythrocyte; assay: Inhibition of AAPH-induced ram erythrocyte hemolysis; format: functional, cell-based; details: Ovis aries; outline: as §2
# [19] = Antioxidant activity assessed as inhibition of lipid peroxidation after 2 hrs by beta carotene bleaching method; format: functional; outline: as §3
# [20] = system: Erythrocyte; assay: Inhibition of AAPH-induced ram erythrocyte hemolysis at 1 g/L; format: functional; details: Ovis aries; outline: as §2
# [21] = Antioxidant activity assessed as inhibition of lipid peroxidation at 2 g/L after 2 hrs by beta carotene bleaching method; format: functional; outline: as §3
Compound,Activity [1] [%],Activity [2] [%],Activity [3] [%],Activity [4] [%],Activity [5] [%],inhibition at 250 µg/mL [6] [%],inhibition at 15.6 µg/mL [7] [%],inhibition at 31.2 µg/mL [8] [%],inhibition at 62.5 µg/mL [9] [%],inhibition at 125 µg/mL [10] [%],inhibition [11] [%],inhibition [12] [%],inhibition [13] [%],inhibition [14] [%],inhibition [15] [%],EC50 [16] [µg/mL],EC50 [17] [µg/mL],EC50 [18] [µg/mL],EC50 [19] [µg/mL],other results
Cc1sc2c(Nc3ccc(C#N)cc3)cccc2c1C,0,0,0,0.5,3.1,66.4,48.3,59.4,62.1,62.6,49.6,67.3,69,71,79.6,> 250,> 250,18,16,
Cc1sc2c(Nc3cccnc3)cccc2c1C,2.5,2.8,5.5,9,15.5,74.1,41.8,56.8,66.9,69.3,48.1,65.4,70.9,76.1,86.2,> 250,> 250,24.1,17.3,
O=C1O[C@H]([C@@H](O)CO)C(O)=C1O [ASCORBIC ACID],,,,,,,,,,,,,,,,,,,,inhibition at 1000 µg/mL [20]: 94.6%
COc1ccc(Nc2cccc3c(C)c(C)sc23)cc1,55.8,85.8,88.4,91.1,93.3,66.7,43.4,61.2,65.1,65.9,92.3,96.8,99.7,100,100,21.6,14,21.4,8.45,
CC(C)(C)c1cc(O)ccc1O,,,,,,,,,,,,,,,,,,,,inhibition [21]: 82.2%
COc1cccc(Nc2cccc3c(C)c(C)sc23)c1,7.9,13.4,13.5,22.2,28.4,66.7,40.3,44.3,58,63.1,56.8,62.9,68.9,82.6,84.8,98.7,> 250,44.2,13.7,
Cc1sc2c(Nc3ccccn3)cccc2c1C,0.4,2.6,4.9,8.8,9,69.5,38.4,44.5,53,64.6,40.7,42.9,45.8,45.9,47.2,> 250,> 250,51.4,> 250,
COc1ccc(Nc2cccc3c(C)c(C)sc23)cc1OC,47.3,72.4,86.9,92.1,94.7,62.9,47.8,58.3,61.2,62.1,89.3,91.4,100,100,100,22.7,17.3,18.9,8.73,
